One block for each molecule: values may come before it. The source made the active and inactive calls. The calls are words filed in the database; no cut-off is given here.
Columns and labels:
MCF7 = assay: cells; format: functional, cell-based; settings: Homo sapiens, MCF7, 72 h
MDA-MB-231 [1] = assay: cells; format: functional, cell-based; settings: Homo sapiens, MDA-MB-231, 72 h
Histone deacetylase 1 [2] = target: T1, Histone deacetylase 1 (Homo sapiens, UniProt Q13547); assay: Inhibition of HDAC1 in human MDA-MB-231 cells assessed as accumulation of acetylated H4 at 50 to 100 uM by western blot analysis; format: cell-based
In short: (§1)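 MDA-MB-231 cells were grown in DMEM for 24 h, serum-starved for 24 h, then treated for 4 h (DMSO control). Lysates were made in RIPA with protease and phosphatase inhibitors and normalized by BCA. 20-40 µg was run on 4-20% gels and transferred to PVDF, which was blocked in 5% BSA. Membranes were probed overnight for acetyl-α-tubulin or acetyl-H4, then with secondary for 1 h, and bands were quantified by infrared imaging.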

[3] = target: T2, Protein deacetylase HDAC6 (Homo sapiens) (UniProt Q9UBN7); assay: Inhibition of HDAC6 in human MDA-MB-231 cells assessed as accumulation of acetylated tubulin at 50 to 100 uM by western blot analysis; format: cell-based
T2 sequence (whole entry): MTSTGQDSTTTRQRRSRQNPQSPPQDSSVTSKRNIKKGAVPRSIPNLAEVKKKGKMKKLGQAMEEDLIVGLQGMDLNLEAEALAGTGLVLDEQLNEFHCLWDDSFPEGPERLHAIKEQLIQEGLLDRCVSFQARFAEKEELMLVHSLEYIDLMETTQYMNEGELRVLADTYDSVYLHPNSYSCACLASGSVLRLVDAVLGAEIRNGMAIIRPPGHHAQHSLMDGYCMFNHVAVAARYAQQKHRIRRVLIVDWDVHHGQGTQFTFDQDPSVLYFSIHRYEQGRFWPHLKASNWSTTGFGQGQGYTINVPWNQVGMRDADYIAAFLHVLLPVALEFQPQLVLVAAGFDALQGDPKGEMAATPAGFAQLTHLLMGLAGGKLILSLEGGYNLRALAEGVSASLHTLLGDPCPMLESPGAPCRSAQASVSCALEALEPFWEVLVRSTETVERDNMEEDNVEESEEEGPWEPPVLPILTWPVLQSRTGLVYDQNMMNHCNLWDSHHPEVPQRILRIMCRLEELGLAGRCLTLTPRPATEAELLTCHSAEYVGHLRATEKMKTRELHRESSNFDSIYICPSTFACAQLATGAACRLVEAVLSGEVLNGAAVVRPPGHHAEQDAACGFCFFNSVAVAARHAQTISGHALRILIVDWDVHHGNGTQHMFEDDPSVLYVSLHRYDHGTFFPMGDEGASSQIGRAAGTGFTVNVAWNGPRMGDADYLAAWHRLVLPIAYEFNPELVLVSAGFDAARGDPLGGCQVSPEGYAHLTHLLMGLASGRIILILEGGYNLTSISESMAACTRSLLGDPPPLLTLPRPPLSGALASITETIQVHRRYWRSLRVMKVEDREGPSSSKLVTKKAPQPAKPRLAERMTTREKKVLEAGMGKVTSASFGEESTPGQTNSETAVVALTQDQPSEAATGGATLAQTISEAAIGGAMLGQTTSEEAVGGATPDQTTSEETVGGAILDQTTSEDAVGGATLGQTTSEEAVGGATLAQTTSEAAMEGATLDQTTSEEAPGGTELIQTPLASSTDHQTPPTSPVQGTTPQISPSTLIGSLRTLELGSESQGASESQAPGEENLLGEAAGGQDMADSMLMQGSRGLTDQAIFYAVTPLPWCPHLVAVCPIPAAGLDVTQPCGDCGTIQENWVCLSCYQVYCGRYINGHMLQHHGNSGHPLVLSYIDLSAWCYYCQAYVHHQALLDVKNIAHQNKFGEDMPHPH
In short: as §1

[4] = target: Signal transducer and activator of transcription 3 (Homo sapiens) (UniProt P40763); assay: Inhibition of STAT3 in human MDA-MB-231 cells assessed as upregulation of p-p38 expression after 24 hrs by western blot analysis; format: cell-based
In short: (§2)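 MDA-MB-231 cells, 1*10⁶ per well, were grown in DMEM for 24 h, serum-starved for 24 h, then treated for 24 h from DMSO solutions (final DMSO 0.1%; DMSO control). Cells were lysed in RIPA with protease and phosphatase inhibitors and protein equalized by BCA. 20-40 µg was run on 4-20% gels and transferred to PVDF, which was blocked in 5% BSA. Primary antibodies were applied overnight and secondary for 1 h, and band intensities were quantified by infrared imaging.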

[5] = target: Signal transducer and activator of transcription 3 (Homo sapiens) (UniProt P40763); assay: Inhibition of STAT3 in human MDA-MB-231 cells assessed as upregulation of Bcl-xLexpression after 24 hrs by western blot analysis; format: cell-based
In short: as §2

[6] = target: Signal transducer and activator of transcription 3 (Homo sapiens) (UniProt P40763); assay: Inhibition of STAT3 in human MDA-MB-231 cells assessed as effect on pSTAT3 expression at 50 to 100 uM after 24 hrs by western blot analysis; format: cell-based
In short: as §2

[7] = target: Signal transducer and activator of transcription 3 (Homo sapiens) (UniProt P40763); assay: Inhibition of STAT3 in human MDA-MB-231 cells assessed as downregulation of cyclinD1 expression at 100 to 200 uM after 24 hrs by western blot analysis; format: cell-based
In short: as §2

Histone deacetylase 1 [8] = target: T1, Histone deacetylase 1; assay: Inhibition of human recombinant HDAC1 using fluorogenic HDAC substrate preincubated for 30 mins followed by substrate addition and measured after 15 mins by fluorogenic assay
[9] = target: T3, Protein deacetylase HDAC6 (Homo sapiens, UniProt Q9UBN7); assay: Inhibition of human recombinant HDAC6 using fluorogenic HDAC substrate 3 preincubated for 30 mins followed by substrate addition and measured after 15 mins by fluorogenic assay
T3 sequence (Q9UBN7 whole entry): T2 sequence (whole entry)

Histone deacetylase 8 = target: T4, Histone deacetylase 8 (Homo sapiens, UniProt Q9BY41); assay: Inhibition of human recombinant HDAC8 using fluorogenic HDAC substrate class 2A preincubated for 30 mins followed by substrate addition and measured after 15 mins by fluorogenic assay
T4 sequence (Q9BY41 whole entry): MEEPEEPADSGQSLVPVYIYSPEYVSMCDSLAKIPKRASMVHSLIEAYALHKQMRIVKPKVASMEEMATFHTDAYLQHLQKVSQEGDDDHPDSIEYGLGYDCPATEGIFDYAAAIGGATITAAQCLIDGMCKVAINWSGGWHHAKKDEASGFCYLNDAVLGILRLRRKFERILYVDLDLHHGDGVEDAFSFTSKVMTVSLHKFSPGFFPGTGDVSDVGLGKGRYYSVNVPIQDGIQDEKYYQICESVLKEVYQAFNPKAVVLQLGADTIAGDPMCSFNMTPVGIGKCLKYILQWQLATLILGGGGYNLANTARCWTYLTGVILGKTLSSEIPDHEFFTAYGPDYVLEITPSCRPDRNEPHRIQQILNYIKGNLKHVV

A549 = assay: cells; format: functional, cell-based; settings: Homo sapiens, A549, 72 h
MDA-MB-231 [10] = assay: Cell cycle arrest in human MDA-MB-231 cells assessed as accumulation of cells at G2 phase at 15 uM incubated for 48 hrs RNase/PI staining based flow cytometry assay; format: functional
In short: (§3)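 MDA-MB-231 cells, 5*10⁶ per 10 cm plate, were grown in DMEM for 24 h and then dosed for 48 h from DMSO stocks (final DMSO 0.1%; DMSO as control). Cells were trypsinized, washed twice in cold PBS and fixed in 70% ethanol overnight at -20°C. They were treated with 200 ug/mL RNase for 30 min, stained with 50 ug/mL PI at RT for 30 min, and DNA content was read by flow cytometry.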

Vero = assay: cells; settings: Chlorocebus sabaeus, 72 h
Histone deacetylase 1 [11] = target: T1, Histone deacetylase 1; assay: Inhibition of HDAC1 in human MDA-MB-231 cells assessed as accumulation of acetylated H4 at 12.5 to 50 uM by western blot analysis; format: cell-based
In short: as §1

[12] = target: T2, Protein deacetylase HDAC6 (Homo sapiens); assay: Inhibition of HDAC6 in human MDA-MB-231 cells assessed as accumulation of acetylated tubulin at 12.5 to 50 uM by western blot analysis; format: cell-based
In short: as §1

[13] = target: Signal transducer and activator of transcription 3 (Homo sapiens) (UniProt P40763); assay: Inhibition of STAT3 in human MDA-MB-231 cells assessed as downregulation of Bcl-xL expression after 24 hrs by western blot analysis; format: cell-based
In short: as §2

[14] = target: Signal transducer and activator of transcription 3 (Homo sapiens) (UniProt P40763); assay: Inhibition of STAT3 in human MDA-MB-231 cells assessed as slight downregulation of Bcl-2 expression at 5 to 25 uM after 24 hrs by western blot analysis; format: cell-based
In short: as §2

[15] = target: Signal transducer and activator of transcription 3 (Homo sapiens) (UniProt P40763); assay: Inhibition of STAT3 in human MDA-MB-231 cells assessed as effect on pSTAT3 expression at 5 to 25 uM after 24 hrs by western blot analysis; format: cell-based
In short: as §2

[16] = target: Signal transducer and activator of transcription 3 (Homo sapiens) (UniProt P40763); assay: Inhibition of STAT3 in human MDA-MB-231 cells assessed as downregulation of cyclinD1 expression at 2.5 to 5 uM after 24 hrs by western blot analysis; format: cell-based
In short: as §2

MDA-MB-231 [17] = assay: Cell cycle arrest in human MDA-MB-231 cells assessed as accumulation of cells at G1 phase at 25 uM incubated for 48 hrs RNase/PI staining based flow cytometry assay (reference value: 64.3 %); format: functional
In short: as §3

MDA-MB-231 [18] = assay: Cell cycle arrest in human MDA-MB-231 cells assessed as accumulation of cells at S phase at 12.5 uM incubated for 48 hrs RNase/PI staining based flow cytometry assay (reference value: […] %); format: functional
In short: as §3

MDA-MB-231 [19] = assay: Cell cycle arrest in human MDA-MB-231 cells assessed as accumulation of cells at S phase at 25 uM incubated for 48 hrs RNase/PI staining based flow cytometry assay (reference value: 11.5 %); format: functional
In short: as §3

MDA-MB-231 [20] = assay: Cell cycle arrest in human MDA-MB-231 cells assessed as accumulation of cells at G2 phase at 12.5 uM incubated for 48 hrs RNase/PI staining based flow cytometry assay (reference value: 17.4 %); format: functional
In short: as §3

MDA-MB-231 [21] = assay: Cell cycle arrest in human MDA-MB-231 cells assessed as accumulation of cells at G2 phase at 25 uM incubated for 48 hrs RNase/PI staining based flow cytometry assay (reference value: 17.4 %); format: functional
In short: as §3

MDA-MB-231 [22] = assay: Cell cycle arrest in human MDA-MB-231 cells assessed as accumulation of cells at G2 phase at 12.5 uM incubated for 48 hrs by flow cytometry (reference value: […] %)

T1 sequence (Q13547 whole entry): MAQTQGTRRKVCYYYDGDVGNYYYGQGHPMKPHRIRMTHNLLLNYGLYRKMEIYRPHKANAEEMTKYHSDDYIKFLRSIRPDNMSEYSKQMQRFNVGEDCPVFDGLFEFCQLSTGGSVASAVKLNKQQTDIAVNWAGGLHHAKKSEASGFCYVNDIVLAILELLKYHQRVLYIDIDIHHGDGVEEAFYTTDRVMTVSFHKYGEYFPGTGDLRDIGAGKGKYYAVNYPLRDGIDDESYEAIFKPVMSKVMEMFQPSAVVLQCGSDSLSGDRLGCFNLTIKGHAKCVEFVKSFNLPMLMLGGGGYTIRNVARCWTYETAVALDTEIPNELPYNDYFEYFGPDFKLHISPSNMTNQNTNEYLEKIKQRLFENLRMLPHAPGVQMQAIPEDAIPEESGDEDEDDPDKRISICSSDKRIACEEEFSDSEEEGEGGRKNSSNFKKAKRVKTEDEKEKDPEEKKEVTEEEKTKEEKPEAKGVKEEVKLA
Chain of Signal transducer and activator of transcription 3 (Homo sapiens) (P40763 whole entry): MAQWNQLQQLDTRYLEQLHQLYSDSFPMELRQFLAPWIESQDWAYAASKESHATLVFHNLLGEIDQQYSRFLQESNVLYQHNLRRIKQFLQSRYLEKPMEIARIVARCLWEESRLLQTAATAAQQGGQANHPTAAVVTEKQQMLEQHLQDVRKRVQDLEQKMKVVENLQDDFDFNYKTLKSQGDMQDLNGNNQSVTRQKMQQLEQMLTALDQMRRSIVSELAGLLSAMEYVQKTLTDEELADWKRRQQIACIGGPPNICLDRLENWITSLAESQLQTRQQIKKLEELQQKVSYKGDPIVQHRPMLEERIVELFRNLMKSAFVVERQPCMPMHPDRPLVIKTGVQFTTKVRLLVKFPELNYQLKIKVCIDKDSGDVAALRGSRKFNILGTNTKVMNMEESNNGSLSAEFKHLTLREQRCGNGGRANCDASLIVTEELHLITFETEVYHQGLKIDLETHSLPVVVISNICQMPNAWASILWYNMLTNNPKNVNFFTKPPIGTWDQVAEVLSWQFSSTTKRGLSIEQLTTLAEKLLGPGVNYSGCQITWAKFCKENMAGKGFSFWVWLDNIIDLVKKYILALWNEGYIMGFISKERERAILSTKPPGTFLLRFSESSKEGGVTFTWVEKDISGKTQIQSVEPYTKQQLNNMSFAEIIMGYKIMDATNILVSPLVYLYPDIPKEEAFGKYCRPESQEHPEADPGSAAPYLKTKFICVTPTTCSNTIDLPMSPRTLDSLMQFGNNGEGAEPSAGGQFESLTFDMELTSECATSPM

IC50 (MCF7): 453 µM
IC50 (MDA-MB-231 [1]): 238 µM
inhibition (Histone deacetylase 1 [2]): inactive
inhibition [3]: inactive
inhibition [4]: Dose-dependent effect
inhibition [5]: Active
inhibition [6]: inactive
inhibition [7]: Active
SMILES: CCc1nc(N)nc(N)c1-c1ccc(Cl)cc1 [PYRIMETHAMINE]

IC50 (Histone deacetylase 1 [8]): 0.045 µM
IC50 [9]: 0.017 µM
IC50 (Histone deacetylase 8): 0.78 µM
IC50 (A549): 65.5 µM
IC50 (MCF7): 57.3 µM
IC50 (MDA-MB-231 [1]): 12.2 µM
SMILES: CCc1nc(N)nc(N)c1-c1ccc(-c2cn(CCCCCCC(=O)NO)nn2)cc1
Activity (MDA-MB-231 [10]): Active
IC50 (Vero): 40.2 µM

IC50 (Histone deacetylase 1 [8]): 2.2 µM
IC50 [9]: 0.4 µM
IC50 (Histone deacetylase 8): 1.8 µM
SMILES: CCc1nc(N)nc(N)c1-c1ccc(/C=C/C(=O)NO)cc1

IC50 (Histone deacetylase 1 [8]): 0.21 µM
IC50 [9]: 0.021 µM
IC50 (A549): 88.5 µM
IC50 (MCF7): 83.3 µM
IC50 (MDA-MB-231 [1]): 21.4 µM
inhibition (Histone deacetylase 1 [11]): Active
inhibition [12]: Active
inhibition [4]: Dose-dependent effect
inhibition [13]: Dose-dependent effect
inhibition [14]: Active
inhibition [15]: inactive
inhibition [16]: Active
SMILES: CCc1nc(N)nc(N)c1-c1ccc(-c2cn(CCCCCCCC(=O)NO)nn2)cc1
Activity (MDA-MB-231 [17]): 22.1%
Activity (MDA-MB-231 [18]): 5.17%
Activity (MDA-MB-231 [19]): 1.63%
Activity (MDA-MB-231 [20]): 66.8%
Activity (MDA-MB-231 [21]): 70.6%
Activity (MDA-MB-231 [22]): 24%

Source: ChEMBL document CHEMBL4627284, “Pyrimethamine conjugated histone deacetylase inhibitors: Design, synthesis and evidence for triple negative breast cancer selective cytotoxicity” (Bioorg Med Chem, 2020)
